Assay results taken from ChEMBL document CHEMBL3612047, “Synthesis, antiproliferative activity and possible mechanism of action of novel 2-acetamidobenzamides bearing the 2-phenoxy functionality” (Bioorg Med Chem, 2015).
pIC50: −log10 of the molar value.

What was measured:
[1] = system: K562; experiment: Growth inhibition of human K562 cells incubated for 24 hrs by trypan blue dye exclusion assay; type: functional, cell-based; details: K562, 24 h
In short: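 K562 cells, about 2 × 10⁵ cells/mL, precultured 24 h, then exposed 24 h to a range of compound concentrations. Viable cells counted by hemocytometer with trypan blue exclusion to derive IC₅₀.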

[2] = Cytotoxicity against human HuDe cells incubated for 72 hrs by MTT assay; type: cell-based
In short: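 HuDe primary culture from human epidermis, seeded at 2 × 10⁴ cells/mL. Test drugs at different concentrations, or 0.1% DMSO, added 24 h after seeding, with 72 h exposure. MTT (5 mg/mL in PBS) then applied for 3 h at 37 °C. Formazan solubilized with isopropanol/triton X-100/HCl and read at 570 nm with 690 nm blank.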

[3] = system: K562; experiment: Growth inhibition of human K562 cells at 10 uM incubated for 24 hrs by trypan blue dye exclusion assay; type: functional; details: K562, 24 h, read-out: GI
In short: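 K562 cells in medium with 5% FBS at 37 °C, 5% CO₂. About 2 × 10⁵ cells/mL cultured 24 h, then compound added at 10 μM. After 24 h exposure, cells counted by hemocytometer and viability scored by trypan blue exclusion, reported as percent growth inhibition.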

[4] = system: K562; experiment: Selectivity index, ratio of IC50 for human HuDe cells to IC50 human K562 cells
In short: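 Index taken as the ratio of HuDe to K562 IC₅₀. For K562: about 2 × 10⁵ cells/mL, compounds added at graded concentrations, viable count by trypan blue exclusion with a hemocytometer after 24 h. For HuDe primary epidermal cells: 2 × 10⁴ cells/mL, drugs or 0.1% DMSO added 24 h after seeding, MTT read at 570 nm (690 nm blank) after 72 h.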

[5] = Growth inhibition of human NCI60 cells assessed as cell growth level at 10 uM by NCI standard protocol based method; type: functional; design: scale not given: the % may be the effect or the level left
In short: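 NCI 60-cell-line screen (leukemia, lung, colon, melanoma, renal, ovarian, brain, breast, prostate) run to the NCI standard protocol. Single high dose of 10⁻⁵ M, read as growth percent. Mean graph midpoint is the arithmetic mean over all lines tested.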

SMILES | pIC50 [1] | pIC50 [2] | inhibition of growth at 10 µM [3] | Ratio IC50 [4] | Activity [5]
Cc1ccc(NC(=O)COc2ccccc2)c(C(N)=O)c1 | 5.33 | 4.00 | 72% | 21.13 | 
COc1ccc(NC(=O)COc2ccc(C)cc2)c(C(N)=O)c1 |  |  | 48.1% |  | 
Cc1ccc(OCC(=O)Nc2ccc(Cl)cc2C(N)=O)cc1 |  |  | 24.1% |  | 
Cc1ccccc1OCC(=O)Nc1ccc(Cl)cc1C(N)=O | 5.79 | 4.56 | 75.9% | 16.96 | 
Cc1ccc(OCC(=O)Nc2ccccc2C(N)=O)cc1 |  |  | < 10% |  | 
NC(=O)c1cccc(NC(=O)COc2ccccc2)c1 |  |  | < 10% |  | 
NC(=O)c1ccccc1NC(=O)COc1ccc(Cl)cc1Cl |  |  | < 10% |  | 
Cc1ccccc1OCC(=O)Nc1ccccc1C(N)=O |  |  | 19.7% |  | 
COc1cc2c(c(OC)c1OC)-c1ccc(OC)c(=O)cc1[C@@H](NC(C)=O)CC2 [COLCHICINE] |  |  | 63.6% |  | 
COc1ccc(NC(=O)COc2ccccc2C)c(C(N)=O)c1 |  |  | 40.1% |  | 
NC(=O)c1ccc(NC(=O)COc2ccccc2)cc1 |  |  | 23.7% |  | 
Cc1ccc(NC(=O)COc2ccc(Cl)cc2Cl)c(C(N)=O)c1 |  |  | 35.4% |  | 
Cc1ccc(OCC(=O)Nc2ccc(I)cc2C(N)=O)cc1 | 5.00 | 3.45 | 49.8% | 35.57 | 
Cc1ccc(NC(=O)COc2ccccc2C)c(C(N)=O)c1 |  |  | 45.6% |  | 
NC(=O)c1ccccc1NC(=O)COc1ccccc1 | 5.05 | 3.28 | 57.4% | 58.76 | 
NC(=O)c1cc(Cl)ccc1NC(=O)COc1ccc(Cl)cc1Cl |  |  | 18.8% |  | 
NC(=O)c1ccccc1NC(=O)COc1cccc(Cl)c1Cl |  |  | < 10% |  | 
COc1cc(NC(=O)COc2cccc(Cl)c2Cl)c(C(N)=O)cc1OC |  |  | 17.7% |  | 
Cc1ccc(OCC(=O)Nc2ccc(C)cc2C(N)=O)cc1 |  |  | 30.3% |  | 
NC(=O)c1cc(I)ccc1NC(=O)COc1ccc(Cl)cc1Cl | 5.16 | 4.47 | 74.7% | 4.9 | 87.28%
Cc1ccc(NC(=O)COc2cccc(Cl)c2Cl)c(C(N)=O)c1 |  |  | 30.8% |  | 
